MC4R barr agon: agonists of human melanocortin 4 receptor (MC4R) beta-arrestin; P32245; U2OS MC4R beta-arrestin complementation, luminescence; percent of melanotan II response, DMSO zero; activation, % at 8.9 µM; actives 0.98% (n = 360,000); AID 540308;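 active = activation above a per-plate cutoff, the mean activation of sample wells on that plate plus 3 SD, cut at about 8% in these data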
SMARCA2 act: activators of SMARCA2 function; MG213 cells, MMTV-luciferase reporter, dexamethasone, overnight; activation, % at 9.1 µM; actives 1% (n = 370,000); AID 652017; in the data active = activation above about 7.8%
MC4R antag cAMP: blocks human MC4R cAMP signaling; P32245; MC4R-expressing cells, MTII-stimulated cAMP, LANCE TR-FRET; inhibition, % at 6.5 µM; actives 0.48% (n = 360,000); AID 540295;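 active = inhibition above its plate's cutoff, the mean of tested wells on that plate plus 3 SD, cut at about 29% in these data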
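Assay system: U2OS-MC4R stable cell line; Also added: Melanotan II; Technique: Eu-cAMP/anti-cAMP TR-FRET, emission 671 nm; Times: 30-min compound, 1-h challenge, 1-h detection, room temperature.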
F508del corr: correctors of CFTR F508del function in bronchial epithelial cells; CFBE cells, YFP halide quenching; stimulated with forskolin plus potentiator P3; % fluorescence drop versus neutral controls; activity (quench increase), % at 7.58 µM; actives 0.36% (n = 350,000);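 active = mean added fluorescence quench of at least 8% versus neutral control, with both replicates also reaching 8%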;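 note: cells transiently co-express mutant CFTR-F508del with the halide-sensitive YFP; corrector assay measuring rescue of mutant channel to the surface after 24 h compound exposure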
MC4R barr conf: human MC4R beta-arrestin agonism confirmation; shares compounds with MC4R barr agon; U2OS MC4R beta-arrestin recruitment, luminescence; scaled DMSO 0%, Melanotan II 100%; activation, % at 8.9 µM; actives 31% (n = 2,400); AID 602192;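 active = mean activation across replicates above the hit cutoff set in the earlier primary screen, cut at about 8% in these data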
MOR-DOR barr ag: activates mu-delta opioid heterodimer, MC4R agonist counter-screen; shares compounds with MC4R barr agon; U2OS PathHunter beta-arrestin, beta-gal luminescence; percent of deltorphin B response, DMSO zero; activation, % at 9.2 µM; actives 5.8% (n = 2,400);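 active = mean activation across replicates exceeds the hit threshold derived in the earlier primary screen, cut at about 18% in these data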
Target sequence (P35372 whole entry, looked up): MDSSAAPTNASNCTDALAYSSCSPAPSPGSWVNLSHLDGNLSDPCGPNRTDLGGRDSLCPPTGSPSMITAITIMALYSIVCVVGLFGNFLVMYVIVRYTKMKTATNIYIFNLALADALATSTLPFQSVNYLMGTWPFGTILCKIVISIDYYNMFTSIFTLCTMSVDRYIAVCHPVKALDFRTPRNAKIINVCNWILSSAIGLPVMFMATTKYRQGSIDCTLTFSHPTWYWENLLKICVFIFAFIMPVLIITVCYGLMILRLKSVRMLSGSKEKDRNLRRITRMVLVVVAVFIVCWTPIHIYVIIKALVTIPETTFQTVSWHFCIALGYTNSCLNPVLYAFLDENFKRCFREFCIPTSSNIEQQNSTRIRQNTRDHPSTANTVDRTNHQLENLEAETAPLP
Target sequence (P41143 whole entry, looked up): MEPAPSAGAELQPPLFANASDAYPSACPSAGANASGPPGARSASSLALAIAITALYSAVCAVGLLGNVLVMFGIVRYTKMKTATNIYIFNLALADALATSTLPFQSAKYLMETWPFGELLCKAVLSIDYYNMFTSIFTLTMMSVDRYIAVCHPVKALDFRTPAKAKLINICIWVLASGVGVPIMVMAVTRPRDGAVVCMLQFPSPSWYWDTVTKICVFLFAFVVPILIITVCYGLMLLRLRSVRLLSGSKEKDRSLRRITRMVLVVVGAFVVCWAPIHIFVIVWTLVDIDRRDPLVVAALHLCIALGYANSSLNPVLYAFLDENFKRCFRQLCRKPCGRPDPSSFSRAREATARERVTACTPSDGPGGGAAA
Of the large screens only hits and unclear results are named; the others gave an inactive call (follow-up assays come after a bar, where shown). In the library only some 2.1% were active in any assay of this set; here they are far more common.

CSc1ccc(OC2(C)CCN(Cc3ccc(C(C)C)cc3)C2)cc1 (configuration not stated)	MC4R barr agon 11.6 | MC4R barr conf inactive | MOR-DOR barr ag inactive
CCCN(C)C[C@H]1Oc2cc(-c3ccncc3)ccc2S(=O)(=O)N([C@H](C)CO)C[C@H]1C	none (no result: MC4R barr agon, SMARCA2 act, MC4R antag cAMP)
COc1ccc(N2CC(C(=O)N[C@@H](C)C(=O)NC3CCCC3)CC2=O)cc1 (some centres not stated)	none
CNS(=O)(=O)c1cccc(C(=O)OCC(=O)Nc2ccc(-c3nc4ccc(C)cc4s3)cc2)c1	MC4R barr agon 15.6 (no result: SMARCA2 act, F508del corr) | MC4R barr conf inactive | MOR-DOR barr ag inactive
CCCNC(=O)Nc1ccc2c(c1)OC[C@H](C)N(CC1CCCC1)C[C@@H](C)[C@@H](OC)CN(C)C2=O	none (no result: MC4R barr agon, SMARCA2 act, MC4R antag cAMP)
CCCNc1c(NS(=O)(=O)c2ccc(C)c(C)c2)c(=O)oc2ccccc12	none
COc1ccc(/C=C2/SC(=S)N(CCCC(=O)Nc3ccc(O)cc3)C2=O)cc1	MC4R barr agon 12.2 | MC4R barr conf inactive | MOR-DOR barr ag inactive
CO[C@H]1CN(C)C(=O)c2cc(NC(=O)CC(F)(F)F)ccc2OC[C@@H](C)N(C(=O)c2ccccc2F)C[C@H]1C	none (no result: MC4R barr agon, SMARCA2 act, MC4R antag cAMP)
CC(C)NC(=O)N(C)C[C@H]1Oc2ncc(C#CC3CC3)cc2C(=O)N([C@@H](C)CO)C[C@@H]1C	none (no result: MC4R barr agon, SMARCA2 act, MC4R antag cAMP)
Cc1ccc(Cn2cccc2/C=N/NC(=S)Nc2ccc(C)cc2)cc1	MC4R barr agon 21 | MC4R barr conf 8.8 | MOR-DOR barr ag inactive
CCOC(=O)c1c(NC(=O)Cn2nc(C(=O)O)c3ccccc3c2=O)sc(CC)c1C	none
O=C(Nc1cc(Cl)ccn1)C1(c2ccccc2)CC1(Cl)Cl (configuration not stated)	MC4R barr agon 11 | MC4R barr conf inactive | MOR-DOR barr ag inactive
O=Nc1c(O)n(Cc2ccccc2)c2ccccc12	none
COC(=O)c1sc(NC(=O)c2c(C)noc2C)nc1C	none
COc1ccc(/C=C2\SC(=S)N(CCC(=O)Nc3ccc(C(=O)O)cc3)C2=O)cc1	none
CCOC(=O)c1[nH]c2cc(OC)c(OC)cc2c1NC(=O)c1ccc2c(c1)OCO2	MC4R barr agon 26 (no result: F508del corr) | MC4R barr conf inactive | MOR-DOR barr ag inactive
COc1cc(-c2nnc(COc3ccc(Cl)cc3C)o2)cc(OC)c1OC	MC4R barr agon 28 (no result: F508del corr) | MC4R barr conf inactive | MOR-DOR barr ag inactive
CCOc1ccc(N/C=C/C(=O)c2ccccc2)c([N+](=O)[O-])c1	MC4R barr agon 27 | MC4R barr conf inactive | MOR-DOR barr ag inactive
CC(C)C#Cc1ccc2c(c1)O[C@H](CN(C)S(=O)(=O)c1cn(C)cn1)[C@H](C)CN([C@@H](C)CO)S2(=O)=O	none (no result: MC4R barr agon, SMARCA2 act, MC4R antag cAMP)
CCOC(=O)COc1ccc2c(C#N)c3ccccn3c2c1	none
CCOC(=O)C1(C)CCCCCN1C(=O)c1ccc(OC)c(C(F)(F)F)c1 (configuration not stated)	MC4R barr agon 10.3 | MC4R barr conf inactive | MOR-DOR barr ag inactive
c1ccc(Nc2nnc(-c3cccc4ccccc34)o2)cc1	MC4R barr agon 16.8 | MC4R barr conf inactive | MOR-DOR barr ag inactive
Cc1ccc(-c2csc3nc(SCC(=O)N(C)C)n(Cc4ccccc4)c(=O)c23)cc1	none (no result: F508del corr)
O=C(COC(=O)c1ccc2ncsc2c1)Nc1cc([N+](=O)[O-])ccc1Cl	MC4R barr agon 22.8 | MC4R barr conf inactive | MOR-DOR barr ag inactive
COc1cc(CN(C(=S)NCC(=O)N2CCCC2)C2CCCC2)cc(OC)c1OC	none
CC1CCN(S(=O)(=O)c2ccc3ncn(CC(=O)N(C)Cc4ccccc4)c(=O)c3c2)CC1	none (no result: F508del corr)
COc1ccc(CN(C)C[C@H]2Oc3ccc(NC(=O)CCC(F)(F)F)cc3C(=O)N([C@H](C)CO)C[C@@H]2C)cc1	none (no result: MC4R barr agon, SMARCA2 act, MC4R antag cAMP)
CCNC(=O)C[C@H]1CC[C@H]2[C@@H](COC[C@H](O)CN2Cc2ccncc2)O1	none (no result: MC4R barr agon, SMARCA2 act, MC4R antag cAMP)
CO[C@@H]1CN(C)C(=O)c2cc(NS(=O)(=O)CC(F)(F)F)ccc2OC[C@@H](C)N(Cc2nccs2)C[C@H]1C	none (no result: MC4R barr agon, SMARCA2 act, MC4R antag cAMP)
CCOc1ccc(CC(=O)Nc2c(C(=O)Nc3ccccc3)oc3ccccc23)cc1OCC	MC4R barr agon 15 (no result: F508del corr) | MC4R barr conf 11 | MOR-DOR barr ag inactive
Cc1cc(C)cc(-n2nnnc2SCC(=O)Nc2nc(-c3ccc(Cl)cc3)cs2)c1	MC4R barr agon 26.6 | MC4R barr conf inactive | MOR-DOR barr ag inactive
Cc1ccccc1OCC(O)CNC1CCC(NCC(O)COc2ccccc2C)CC1 (configuration not stated)	MC4R barr agon 11.0 | MC4R barr conf 38.0 | MOR-DOR barr ag 34.9
COc1ccc2c(C)nc(Nc3nc(-c4ccccc4)cc(=O)[nH]3)nc2c1	MC4R barr agon 26 | MC4R barr conf 8.4 | MOR-DOR barr ag inactive
Cc1cccc(NC(=S)NC(C)CCc2ccccc2)c1 (configuration not stated)	MC4R barr agon 21.0 | MC4R barr conf inactive | MOR-DOR barr ag inactive
C[C@@H]1CN([C@@H](C)CO)C(=O)c2cccc(N(C)C)c2O[C@@H]1CN(C)S(=O)(=O)c1cn(C)cn1	none (no result: MC4R barr agon, SMARCA2 act, MC4R antag cAMP)
Cc1cc(C)c2c(N)c(C(=O)Nc3ccccc3F)sc2n1	none
Cn1nc(C(=O)Nc2cccc(Cl)c2)cc1C(=O)Nc1cccc(Cl)c1	MC4R barr agon 14.3 | MC4R barr conf inactive | MOR-DOR barr ag inactive
C[C@@H]1CN([C@H](C)CO)C(=O)c2cc(NC(=O)NC3CCCCC3)ccc2O[C@@H]1CN(C)Cc1ccccc1	none (no result: MC4R barr agon, SMARCA2 act, MC4R antag cAMP)
CC(C)(c1ccccc1)c1ccc(OCC(O)CNC2CCN(Cc3ccccc3)CC2)cc1 (configuration not stated)	MC4R barr agon 25.4 | MC4R barr conf inactive | MOR-DOR barr ag 19.0
COc1cc(/C=C2/C(=N)N3C=CSC3=NC2=O)ccc1OCCCOc1ccccc1C	MC4R barr agon 17 | MC4R barr conf 12 | MOR-DOR barr ag inactive
O=C(Nc1ccc(F)cc1F)c1ccc2nc(N3CCOCC3)sc2c1	none
C/C=C/c1ccc([C@H]2[C@H]3CN(S(=O)(=O)c4cccc(C)c4)CCCCN3[C@H]2CO)cc1	none (no result: MC4R barr agon, SMARCA2 act, MC4R antag cAMP)
COc1ccc(/C=C2\SC(=S)N(CCCC(=O)Nc3ccc(O)cc3)C2=O)cc1	MC4R barr agon 16.9 | MC4R barr conf 10.3 | MOR-DOR barr ag inactive
O=C(/C=C/c1ccccc1)NNC(=O)c1cccc(Cl)c1	none (no result: F508del corr)
Clc1ccc(-c2nnc(-c3cccc4ccccc34)o2)cc1	MC4R barr agon 11.1 | MC4R barr conf inactive | MOR-DOR barr ag inactive
CN(C)C(=O)C[C@@H]1CC[C@H]2[C@@H](COC[C@@H](O)CN2CC2CC2)O1	none (no result: MC4R barr agon, SMARCA2 act, MC4R antag cAMP)
COc1ccc2oc(C(=O)N3CCN(c4ncccn4)CC3)c(C)c2c1	none
